Bioassay records from PubChem.
GSTO1 inh: blocks human GSTO1 in RBBP9 counter-screen; P78417; recombinant GSTO1, activity-based probe fluorescence polarization; inhibition, % at 5.96 µM; 300,000 tested, 1.1% active; AID 1974;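 active = inhibition above the campaign mean inhibition plus 3 SD, cut at about 35% in these data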
Apaf1 inhib: inhibitors of human Apaf-1 apoptosome; 330,000 tested, 0.71% active; inhibition, % at 20 µM; O14727; reconstituted apoptosome caspase-3 activity, DEVD-Rh110 fluorescence; active = inhibition of at least 40% at 20 µM
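Material: cell-free apoptosome with Apaf-1, procaspase-3 and caspase-9; Buffer or medium: Hepes pH 7.5 with detergent and BSA; Reagent: cytochrome c trigger plus (Z-DEVD)2-Rh110 caspase-3 substrate; Times: compound with Apaf-1, dATP, procaspase-3 30 min, then 50 min reaction, room temperature; Technique: Rh110 fluorescence intensity.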
TDP2 absorb: TDP2 (human) inhibition, absorbance primary screen; O95551; 370,000 tested, 0.34% active; recombinant TDP2, T5PNP hydrolysis, p-nitrophenol absorbance 415 nm; inhibition, % at 12.8 µM;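 active = inhibition above the mean of all tested compounds plus 3 SD, set per campaign, cut at about 25% in these data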
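System: recombinant human TDP2 / Amount: 120 nM TDP2 per well / Also added: 5 mM T5PNP chromogenic substrate / Doses: 12.8 µM single point, 1% DMSO / Incubation: 2 h at 37 °C / Detection: p-Nitrophenol epi absorbance / Evaluation: % inhibition relative to enzyme-containing and enzyme-free wells / Repeats: singlicate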
PRMT1 inh: PRMT1 (human) inhibition, primary screen; Q99873; recombinant PRMT1, activity-based probe fluorescence polarization; inhibition, % at 2.79 µM; 370,000 tested, 1.3% active;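 active = inhibition above about 21% made by adding two undisclosed values, limit read from the data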
PAD4 inh: blocks human protein arginine deiminase 4. Q9UM07. recombinant PAD4, RCA probe fluorescence polarization. inhibition, % at 6.36 µM. 330,000 tested, 0.41% active;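 active = percent inhibition above a cutoff equal to the mean of all tested compounds plus 3 SD, cut at about 15% in these data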
PRMT1 confirm: PRMT1 (human) inhibition, FP confirmation; shares compounds with PRMT1 inh; recombinant His-PRMT1, activity-based probe fluorescence polarization; inhibition, % at 2.79 µM; 3,300 tested, 42% active;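 active = mean inhibition across replicates above the hit cutoff derived for the earlier primary screen, cut at about 22% in these data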
Hits are given with their value; 0 = inactive; - = no result given. Only some compounds are listed: those with a hit (about 2.6% of all), similar ones and a draw of the others.

SMILES | GSTO1 inh | Apaf1 inhib | TDP2 absorb | PRMT1 inh | PAD4 inh | PRMT1 confirm
COc1cccc(-c2nnc(SCC(=O)Nc3ccc(Oc4ccccc4)cc3)n2Cc2ccco2)c1 | - | - | 0 | 0 | - | -
Cc1cccc(N2C(=O)CC(N3CCC(c4nc5ccccc5[nH]4)CC3)C2=O)c1 (centres undefined) | 0 | 0 | 0 | 47 | 0 | 0
CCN(CC)C(=O)CSc1nnc([C@@H](N)Cc2ccccc2)o1 | 0 | 0 | 0 | 0 | 0 | -
COC(=O)c1ccc(CSC(=N)N)o1 | 0 | 0 | 0 | 0 | 0 | -
COc1cc(O)c(C=NN2C(=O)CSC2=S)c(OC)c1 | - | - | 0 | 27 | - | 32
CCOC(=O)CNC(=O)CN1C(=O)CCS(=O)(=O)c2ccccc21 | 0 | 0 | 0 | 0 | 0 | -
CCOC(=O)c1c(-c2ccco2)csc1NC(=O)COC(=O)c1cnccn1 | 0 | 0 | 0 | 25 | 0 | 0
c1ccc(C[C@H]2CN=C(Nc3ccccc3)N2CC2CCCC2)cc1 | - | - | 0 | 0 | - | -
Cc1ccc(-n2c(SCC(=O)Nc3ccc4cn[nH]c4c3)nnc2-c2ccccc2)cc1 | - | - | 0 | 0 | - | -
O=C(OCc1ccccc1)[C@H](Cc1ccccc1)NC(=O)[C@@H]1CC=C[C@@H]2CCN(CCc3ccccc3)C(=O)[C@@H]21 | - | - | 0 | 0 | - | -
O[C@@H]1CN(Cc2cccs2)[C@@H](c2ccc(Cl)cc2)C[C@H]1n1cc(-c2ccc(F)cc2)nn1 | - | - | 0 | 0 | - | -
COc1ccc(C)cc1N(C(=O)c1ccccc1)c1nc2ccccc2s1 | 0 | 0 | 0 | 0 | 0 | -
CC(=O)Oc1ccc(C(=O)O)cc1OC(C)=O | 0 | 0 | 0 | 0 | 0 | -
COc1ccc(N2C(=O)CC(Sc3nnc(-c4ccccc4F)n3C)C2=O)cc1 (centres undefined) | 0 | 0 | 0 | 36 | 0 | 48
Cc1ccc(NC(=O)/C=C\C(=O)NCC(=O)O)cc1C | 0 | 0 | 0 | 40 | 0 | 0
O=C1CC(c2ccc(O)cc2)Oc2cc(O)cc(O)c21 (centres undefined) | 0 | 0 | 0 | 0 | 0 | -
CCOC(=O)C1=C(C)N=c2sc(=Cc3ccc(OCC(=O)O)cc3)c(=O)n2C1c1ccc(Cl)cc1 (centres undefined) | - | - | 0 | 42 | - | 0
CN(C)CC(=O)N[C@@H]1C[C@@H]2O[C@@H](CO)CC[C@@H]2O[C@@H]1CCc1ccc(C#Cc2ccccc2)cc1 | - | - | 0 | 0 | - | -
COc1ccc(NC(=O)CCNC(=O)c2ccco2)c(OC)c1 | 0 | 0 | 0 | 0 | 0 | -
CCC(=C(c1ccc(O)cc1)c1ccc(OCCN(C)C)cc1)c1ccccc1 | - | - | 0 | 0 | - | -
CCCCC1OC2(C)OC(=N)C1(C#N)C(C#N)(C#N)C2c1ccccc1 (centres undefined) | 0 | - | 0 | 0 | 0 | -
COc1cc(OC)c(OC)cc1CN1CCCC(C(=O)N2CCCCC2)C1 (centres undefined) | 0 | 0 | 0 | 0 | 0 | -
O=C(O)c1ccc(S(=O)(=O)Cc2ccccc2)cc1 | 0 | 0 | 0 | 25 | 0 | 0
C1=C(c2ccc(-c3ccccc3)cc2)Nc2ncnn2C1c1ccco1 (centres undefined) | - | - | 0 | 39 | - | 22
Cc1noc(C)c1NC(=O)Nc1ccc2c(c1)C(=O)N(C)[C@H]1CC[C@H](CC(=O)NCc3ccc(Cl)cc3)O[C@@H]1CO2 | - | - | 0 | 0 | - | -
SMILES | GSTO1 inh | Apaf1 inhib | TDP2 absorb | PRMT1 inh | PAD4 inh | PRMT1 confirm
OCCN1CCN(C(=S)c2ccc(Cl)c(Cl)c2)CC1 | 0 | 0 | 0 | 78 | 0 | 78
CCn1c(C)nc2cc(C(=O)N/N=C/c3ccccc3)ccc21 | 0 | 0 | 0 | 0 | 0 | -
CC1(C)N=C(SCC(=O)Nc2ccc(Cl)cc2)C(c2ccc(Cl)cc2)=N1 | 0 | 0 | 0 | 28 | 0 | 0
CNC(=O)c1nnsc1S(=O)c1ccc(Cl)cc1 (centres undefined) | - | 0 | 0 | 77 | - | 76
O=C(CSc1cn[nH]n1)Nc1cccc(C(=O)O)c1 | 0 | 0 | 0 | 71.9 | 0 | 89.8
Cc1cccc(C)c1NC(=O)/C(=C/c1ccco1)c1ccccc1 | 0 | 0 | 0 | 26 | 0 | 0
O=C1CSC(=S)N1N=Cc1ccccc1O | - | - | 0 | 53 | - | 74
CCOc1ccc(N2C(=O)CC(Sc3nnnn3-c3ccccc3)C2=O)cc1 (centres undefined) | - | - | 0 | 76 | - | 43
CN(C)c1ccc(S(=O)(=O)NCC(=O)NCc2ccccc2)cc1[N+](=O)[O-] | 0 | 0 | 0 | 27 | 0 | 26
CCOC(=O)CNC(=O)CSc1nc(-c2ccccc2)ns1 | 0 | 0 | 0 | 43.1 | 0 | 0
